The values below come from ChEMBL document CHEMBL1135880, “Synthesis and X-ray studies of chiral allosteric modifiers of hemoglobin” (J Med Chem, 2002).

SMILES strings stand for the structures.

Experiment [1] has as its target T1, Hemoglobin HbA (Homo sapiens) (UniProt P69905+P68871). Briefly: Ability to right-shift the oxygen equilibrium curves (OECs) quantified by ability to increase in P50 at which Hb was 50% saturated with oxygen in the […] of the effector. It is filed as functional.
For experiment [2], the target named is T1, Hemoglobin HbA (Homo sapiens). Briefly: Ratio of […] (P50 control value with no effector present 5.0 mmHg, in case of DMSO is 4.7 mmHg ). It is filed as functional.
For experiment [3] the target is unchanged. In words: Oxygen pressure in mmHg at which Hb is 50% saturated with oxygen at 50-60 uM heme concentration and in the presence of 0.5 mM effector. In kind it is functional.
Experiment [4] shares this target. Briefly: The difference in the partial pressure of oxygen at 50% saturated Hb. In kind it is functional. The essentials: (§1)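 Human whole blood; DMSO stock 200 mM, final 5 mM effector, DMSO-only control. Duplicate samples equilibrated ~10 min at 37 °C in tonometers against gas mixtures of 2.95%, 5.85% and 8.75% O2 with 5.8% CO2, balance N2. pO2 and sO2 read on blood gas analyzer and co-oximeter. P50 and n50 from nonlinear regression; ΔP50 = P50 effector − P50 control.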

Experiment [5] shares this target. Briefly: The Hill coefficient at 50% saturation (n50) between 40 and 60% oxygen saturation (n50 control value with no effector present, 2.7). In kind it is protein-complex assay.
The target is the same in experiment [6]. Briefly: The Hill coefficient at 50% saturation (n50) in the presence of effector. In kind it is protein-complex assay. The essentials: as §1
The target is the same in experiment [7]. Briefly: Ability to right-shift the oxygen equilibrium curves (OECs) quantified by ability to increase in P50 at which Hb was 50% saturated with oxygen in the presence of the effector at the concentration of 5 mM. In kind it is functional. The essentials:
as §1

Experiment [8] has the same target. Briefly: Ability to right-shift the oxygen equilibrium curves (OECs) quantified by ability to increase in P50 in whole blood analyses. It is filed as functional, tissue-based. The essentials: as §1

T1 sequence (P68871 2-147 partner limits assumed): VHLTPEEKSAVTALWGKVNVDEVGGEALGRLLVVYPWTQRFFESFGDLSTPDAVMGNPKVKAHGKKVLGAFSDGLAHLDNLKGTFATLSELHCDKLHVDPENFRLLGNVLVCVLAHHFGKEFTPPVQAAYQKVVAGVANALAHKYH
T1 sequence (P69905 2-142 limits assumed): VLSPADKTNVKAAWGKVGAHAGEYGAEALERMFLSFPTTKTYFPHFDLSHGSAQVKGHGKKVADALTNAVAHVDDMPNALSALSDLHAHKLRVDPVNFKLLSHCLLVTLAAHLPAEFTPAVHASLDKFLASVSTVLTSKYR

On to `Cc1cc(C)cc(NC(=O)Cc2ccc(OC3(C(=O)N[C@@H](CCCCN)C(=O)O)CCCC3)cc2)c1`, for which the P50e in experiment [1] came out at 27.2 mmHg; in experiment [3], 5.8 mmHg; in experiment [7] it was 29 mmHg. Also, in experiment [2], the P50e / P50c was determined as 1.2. Moreover, in experiment [4], the Delta P50 was -0.2. In experiment [5], this compound registered a Hill coefficient (n50) of 2.3. Moreover, the n50e in experiment [6] was 2.7. Further, the P50c in experiment [8] came out at 28.3 mmHg.
For `Cc1cc(C)cc(NC(=O)Cc2ccc(OC3(C(=O)N[C@H](Cc4ccccc4)C(=O)O)CCCC3)cc2)c1`, the values for the P50e in experiment [1], in experiment [3] and in experiment [7] were 48.1 mmHg, 8.2 mmHg and 49.8 mmHg, respectively. In addition, the P50e / P50c in experiment [2] turned out to be 1.7. The compound further displayed a Delta P50 in experiment [4] of 20.3. In experiment [5], this compound returned a Hill coefficient (n50) of 2.6. For the same compound, in experiment [6], the n50e worked out at 1.9. For the same compound, the P50c in experiment [8] was 28.7 mmHg.
On to `Cc1cc(C)cc(NC(=O)Cc2ccc(OC3(C(=O)N[C@@H](CO)C(=O)O)CCCC3)cc2)c1`, for which the P50e is 38.7 mmHg in experiment [1], 17.1 mmHg in experiment [3] and 44.7 mmHg in experiment [7]. Also, in experiment [2], the P50e / P50c is 3.4. In experiment [4], this compound displayed a Delta P50 of 15.5. This compound also came in with a Hill coefficient (n50) in experiment [5] of 2.6. In experiment [6], the n50e amounted to 2.3. Further, the P50c in experiment [8] was 26.2 mmHg.
For `CSCC[C@@H](NC(=O)C1(Oc2ccc(CC(=O)Nc3cc(C)cc(C)c3)cc2)CCCC1)C(=O)O`, the P50e in experiment [1] turned out to be 44.8 mmHg; in experiment [3], 9.5 mmHg; in experiment [7], 45.5 mmHg. In addition, the P50e / P50c in experiment [2] amounted to 1.9. In addition, the Delta P50 in experiment [4] is 20.6. In experiment [5], this compound came in with a Hill coefficient (n50) of 2.8. In addition, the n50e in experiment [6] was found to be 2.1. Moreover, the P50c in experiment [8] came to 24.5 mmHg.
Turning to `Cc1cc(C)cc(NC(=O)Cc2ccc(OC3(C(=O)N[C@H](CC(C)C)C(=O)O)CCCC3)cc2)c1`, the P50e came out at 41.9 mmHg in experiment [1], 9.4 mmHg in experiment [3] and 42.6 mmHg in experiment [7]. Besides, the P50e / P50c in experiment [2] is 1.9. Further, the Delta P50 in experiment [4] turned out to be 15.2. The same compound displayed a Hill coefficient (n50) in experiment [5] of 2.6. Further, in experiment [6], the n50e came to 2.3. In addition, the P50c in experiment [8] was found to be 27.1 mmHg.
As for `CC[C@@H](C)[C@@H](NC(=O)C1(Oc2ccc(CC(=O)Nc3cc(C)cc(C)c3)cc2)CCCC1)C(=O)O`, the values for the P50e in experiment [1], in experiment [3] and in experiment [7] were 38.9 mmHg, 12.3 mmHg and 40.6 mmHg, respectively. The P50e / P50c in experiment [2] is 2.5. This compound registered a Delta P50 in experiment [4] of 13.2. In experiment [5], this compound displayed a Hill coefficient (n50) of 2.6. Further, in experiment [6], the n50e stood at 2.3. Also, in experiment [8], the P50c is 26.5 mmHg.
`Cc1cc(C)cc(NC(=O)Cc2ccc(OC3(C(=O)N[C@H](CCCCN)C(=O)O)CCCC3)cc2)c1`: the P50e in experiment [1] is 26.7 mmHg; in experiment [3], 8.1 mmHg; in experiment [7], 28.6 mmHg. For the same compound, the P50e / P50c in experiment [2] turned out to be 1.6. Further, the Delta P50 in experiment [4] is -0.6. This compound also registered a Hill coefficient (n50) in experiment [5] of 2.4. In addition, the n50e in experiment [6] was determined as 2.7. Besides, the P50c in experiment [8] amounted to 28.3 mmHg.
With `Cc1cc(C)cc(NC(=O)Cc2ccc(OC3(C(=O)N[C@H](CCCCNC(=O)OCc4ccccc4)C(=O)O)CCCC3)cc2)c1`, the P50e in experiment [1] turned out to be 27.6 mmHg; in experiment [3] it was 22.4 mmHg; in experiment [7], 28.2 mmHg. Further, the P50e / P50c in experiment [2] was 4.5. In addition, the Delta P50 in experiment [4] came out at 0.4. For the same compound, the Hill coefficient (n50) in experiment [5] was 2.5. In addition, in experiment [6], the n50e was found to be 2.5. Moreover, in experiment [8], the P50c was 27.5 mmHg.
As for `Cc1cc(C)cc(NC(=O)Cc2ccc(OC(C)(C)C(=O)O)cc2)c1`, the P50e in experiment [1] turned out to be 80 mmHg; in experiment [7], 82.6 mmHg. Moreover, the P50e / P50c in experiment [2] came to 4.7. The compound further returned a Delta P50 in experiment [4] of 51.5. Also, the Hill coefficient (n50) in experiment [5] is 2.3. Further, in experiment [6], the n50e came to 1.5. Besides, the P50c in experiment [8] was 29.8 mmHg.
`Cc1cc(C)cc(NC(=O)Cc2ccc(OC3(C(=O)O)CCCC3)cc2)c1`: the P50e was found to be 67.7 mmHg in experiment [1] and 74.7 mmHg in experiment [7]. For the same compound, the P50e / P50c in experiment [2] is 5.1. Also, the Delta P50 in experiment [4] was determined as 42.3. In experiment [5], this compound returned a Hill coefficient (n50) of 2.4. Further, the n50e in experiment [6] was found to be 1.7. For the same compound, in experiment [8], the P50c is 28.9 mmHg.
